# mABHD4 FP – inhibitors of mouse ABHD4; Q8VD66; purified mABHD4, FP-Rh probe fluorescence polarization; inhibition, % at 8.92 µM; hit rate 0.54% among 370,000; AID 720543;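 active = inhibition exceeding the mean over every tested compound plus 3 SD, cut at about 30% in these data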
# Target sequence (Q8VD66 whole entry, looked up): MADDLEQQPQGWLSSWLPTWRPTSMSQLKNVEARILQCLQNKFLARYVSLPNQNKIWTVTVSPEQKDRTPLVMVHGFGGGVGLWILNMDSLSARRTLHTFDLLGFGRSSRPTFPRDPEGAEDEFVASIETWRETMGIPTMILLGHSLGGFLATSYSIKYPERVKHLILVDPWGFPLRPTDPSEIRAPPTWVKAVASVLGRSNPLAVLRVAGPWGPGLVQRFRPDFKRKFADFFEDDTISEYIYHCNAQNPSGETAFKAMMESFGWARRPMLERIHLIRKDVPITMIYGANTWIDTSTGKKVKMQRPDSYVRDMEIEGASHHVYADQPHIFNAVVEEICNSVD
#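 Assay system: mABHD4 protein; medium: HEPES pH 7.0, NaCl, Pluronic buffer; dosing: 8.92 µM, single dose; schedule: 45 min + 60 min at 25 °C; signal: FP readout, ex 525 nm / em 598 nm; read-out: normalized percent inhibition of probe labeling; repeats: single replicate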
# DDE Tn6 FP inh – DD(E)-Tn6 binding inhibition, primary FP screen; inhibition, % at 8.3 µM; AID 720509; hit rate 0.21% among 370,000; Fibrin DD(E) TRITC-Tn6 fluorescence polarization displacement;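 active = inhibition above a per-campaign cutoff: mean of compounds within control limits plus 3 SD, cut at about 15% in these data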
# DDE Tn7 FP inh – disrupts Tn7 cyclic peptide binding to fibrin D-Dimer-E complex; P02675; inhibition, % at 8.3 µM; FP displacement of FITC-Tn7 peptide from fibrin DD(E); 0% = median of compound wells per plate; hit rate 0.13% among 370,000;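 active = inhibition above the mean of compounds falling within the control limits plus 3 SD of them, cut at about 14% in these data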
#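 Assay system: Human clot-derived fibrin DD(E) complex | Buffer or medium: Tris/NaCl/CaCl2 buffer, pH 7.8 | Repeats: One replicate per compound | Benchmarks: Aha-Tn7 high control | Measure: % inhibition scaled between sample-field median and high-control FP | Schedule: 10 min plus 3 h, room temperature | Signal: Fluorescence polarization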
# HTRA1 inh – inhibitors of human serine peptidase HTRA1. Q92743. recombinant HTRA1, FP-rhodamine activity-based probe, fluorescence polarization. inhibition, % at 5.96 µM. hit rate 0.5% among 340,000; in the data active = inhibition above about 36%
# TCR CD3 inh – inhibitors of human TCR-CD3 interaction. TAMRA-labeled TCR probe fluorescence, biochemical. inhibition, % at 9.4 µM. hit rate 0.37% among 360,000;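 note: recombinant mutant TCR 2C K166C tagged with TAMRA read by polarization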
# SIAE inh – human SIAE inhibition, primary screen | SIAE FP-Rh probe binding, fluorescence polarization | hit rate 0.69% among 370,000 | inhibition, % at 9.66 µM | Q9HAT2;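 active = inhibition above a cutoff: mean of compounds within the control limits plus 3 SD of those, cut at about 17% in these data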
# HTRA1 conf – confirmation of human HTRA1 inhibitors; hit rate 66% among 1,600; inhibition, % at 5.96 µM; shares compounds with HTRA1 inh; recombinant HTRA1, FP-rhodamine activity-based probe, fluorescence polarization; AID 540248;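 active = mean inhibition over three repeats above a set limit taken from the earlier primary screen, cut at about 37% in these data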;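 note: inhibitors block probe binding so polarization drops and inhibition rises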
# BSA TAMRA ctr – BSA probe counter-screen for TCR-CD3 inhibitors | shares compounds with TCR CD3 inh | hit rate 10% among 1,200 | TAMRA-labeled BSA probe fluorescence counterscreen | inhibition, % at 9.4 µM | AID 652035; in the data active = inhibition above about 23%
# TCR-CD3 inh conf – confirmation of human TCR-CD3 interaction inhibitors; shares compounds with TCR CD3 inh; TAMRA-labeled TCR probe fluorescence binding assay; inhibition, % at 9.4 µM; hit rate 48% among 1,200
# Tn6 DDE ctr – DD(E)-Tn6 binding inhibition, counter-screen; inhibition, % at 8.3 µM; shares compounds with DDE Tn6 FP inh; Fibrin DD(E), TRITC-Tn6 fluorescence polarization displacement; 0% = median of compound wells, not DMSO; hit rate 2% among 680;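 active = inhibition above the mean of test compounds lying between the control limits plus 3 SD of those, cut at about 14% in these data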
# Tn6 DDE conf – confirmation of inhibitors of Tn6 binding to human fibrin DD(E). FP displacement of TRITC-Tn6 peptide from DD(E); 0% = per-plate median of test wells. hit rate 10% among 680. shares compounds with DDE Tn6 FP inh. inhibition, % at 8.3 µM;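 active = inhibition above the mean of compounds lying within the control limits plus 3 SD, cut at about 16% in these data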
# mABHD4 conf – ABHD4 (mouse) inhibition, FP confirmation; shares compounds with mABHD4 FP; purified mABHD4, FP-Rh probe fluorescence polarization; inhibition, % at 8.92 µM; hit rate 55% among 1,800; AID 720658;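 active = mean inhibition across replicates above the hit cutoff set in the primary screen, cut at about 30% in these data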
# Numbers stand for hits; 0 = inactive; - = not tested or not shown. Compounds with a hit are over-represented: about 1.8% of the library has one in this group of screens. Cut-off read from the data, not from the text of the source, unless noted: active = inhibition above about 19%; inactive = the rest.
SMILES,mABHD4 FP,DDE Tn6 FP inh,DDE Tn7 FP inh,HTRA1 inh,TCR CD3 inh,SIAE inh,HTRA1 conf,mABHD4 conf,others
CNc1ccc(Br)cc(C(=O)/C=C/c2cccc(OC)c2OC)c1=O,39,0,0,39,0,0,0,34,
O=C1OC(c2ccc3ccccc3c2O)(c2ccc3ccccc3c2O)c2ccccc21,44,0,0,36,0,0,44,48,
CCn1c2ccccc2c2cc(C=NNC(=O)CSc3nc4ccccc4c(=O)n3-c3ccccc3)ccc21,0,0,0,-,-,0,-,-,
Cc1cccc(N=C2NC(=O)/C(=C/c3cccn3C)S2)c1C,0,0,0,0,0,0,-,-,
O=C(O)c1ccccc1NS(=O)(=O)c1ccc(NNC(=S)Nc2ccc(OC(F)F)cc2)c([N+](=O)[O-])c1,72,0,0,67,0,0,118,140,
Cc1coc2c1C(=O)C(=O)c1c-2ccc2c1CCCC2(C)C,49,0,0,67,123,0,66,58,BSA TAMRA ctr=0;TCR-CD3 inh conf=0
O=C(O)c1ccccc1NS(=O)(=O)c1ccc(N/N=C/c2cccc(O)c2O)c([N+](=O)[O-])c1,86,0,0,74,25,0,78,77,BSA TAMRA ctr=0;TCR-CD3 inh conf=24
CC(C)C(=O)Nc1nc2cc3c(cc2s1)OCCO3,0,0,0,0,0,0,-,-,
S=c1[nH]nc(Nc2ccc(Cl)cc2)s1,0,0,0,0,0,0,-,-,
O=C(Nc1nc2ccccc2s1)c1cc(-c2ccco2)nc2ccccc12,0,0,0,0,0,0,-,-,
OC1CCC2CN3CCc4c([nH]c5ccccc45)C3CC2C1 (configuration not stated),0,0,0,-,0,0,-,-,
Cc1cc2cc(CNC(=O)COc3ccccc3)ccc2n1C,32,46,0,45,27,0,0,0,BSA TAMRA ctr=0;TCR-CD3 inh conf=0;Tn6 DDE ctr=0;Tn6 DDE conf=0
O=C1C(NS(=O)(=O)c2ccccc2)=C(N2CCN(c3ccc(F)cc3)CC2)C(=O)c2ccccc21,53,0,0,48,0,0,63,63,
O=C1C(NS(=O)(=O)c2cccs2)=C(N2CCN(c3cccc(Cl)c3)CC2)C(=O)c2ccccc21,55,0,0,58,0,0,75,56,
COc1cc(-c2nnc(CSc3nnc(N)s3)o2)cc(OC)c1OC,0,0,0,0,0,0,-,-,
Cc1ccc(SCc2cc(=O)c3c(=O)n(-c4ccccc4)[nH]c3[nH]2)cc1,54,0,0,56,0,0,0,35,
CC1CCN(C2=C(NS(=O)(=O)c3ccc(Br)cc3)C(=O)c3ccccc3C2=O)CC1,41,0,0,36,0,0,86,65,
COc1cc(C=NNc2ccc(S(=O)(=O)Nc3ccccc3C(=O)O)cc2[N+](=O)[O-])ccc1O,64,0,0,49,0,0,75,91,
O=C1CCC[C@H]2C[C@H](NCc3cccc(F)c3)CC[C@]23CCCN13,0,0,0,-,-,0,-,-,
CNc1ccc(Br)cc(C(=O)/C=C/c2cccc(Cl)c2Cl)c1=O,42,0,0,65,0,0,0,35,
Oc1c(Cl)cc(Cl)c2c1NCCC2,38,0,0,51,0,0,0,37,

# Compound activity from PubChem BioAssay.
